According to ChEMBL document CHEMBL4049388, “Facile and efficient access to Androsten-17-(1',3',4')-pyrazoles and Androst-17β-(1',3',4')-pyrazoles via Vilsmeier reagents, and their antiproliferative activity evaluation in vitro” (Eur J Med Chem, 2017):

Assays:
[1] = test system: HeLa; assay: Induction of apoptosis in human HeLa cells assessed as gated cells at late apoptotic stage at 2.5 uM after 24 hrs by Annexin-V-FITC/propidium iodide staining based flow cytometry (reference value: 0.03%); format: functional
Method in brief: (§1)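 Hela cells seeded at 10^6 per well and stabilized 24 h at 37 °C, 5% CO2. Then treated 24 h at 2.5, 5.0 or 7.5 μM, DMSO negative control. Cells washed in cold PBS, resuspended at 1×10^6 cells/mL in cold binding buffer, stained with annexin V-FITC then PI for 15 min in dark, analysed by flow cytometry.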

[2] = test system: HeLa; assay: Induction of apoptosis in human HeLa cells after 48 hrs by Hoechst 33342 staining based fluorescence microscopic method; format: functional, cell-based
Method in brief: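 Hela cells seeded at 10^6 per well on cover slips and incubated 16 h. Then exposed 48 h at 2.5, 5.0 or 7.5 μM, DMSO negative control. Cells fixed in 4% paraformaldehyde for 15 min, washed in PBS, stained with Hoechst 33342 for 10 min. Nuclear morphology viewed by fluorescence microscopy, ex 350 nm / em 460 nm.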

[3] = test system: HeLa; assay: Cytotoxicity against human HeLa cells after 72 hrs by SRB assay; format: functional, cell-based
Method in brief: (§2)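 SRB assay on 293T, A549, Hela and MCF-7 cells, with cisplatin as reference control. IC50 calculated for each compound from triplicate assays.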

[4] = test system: HeLa; assay: Induction of apoptosis in human HeLa cells assessed as gated cells at early apoptotic stage at 5 uM after 24 hrs by Annexin-V-FITC/propidium iodide staining based flow cytometry (reference value: 0.04%); format: functional; method in brief: as §1
[5] = test system: HeLa; assay: Induction of apoptosis in human HeLa cells assessed as total cells at viable stage at 5 uM after 24 hrs by Annexin-V-FITC/propidium iodide staining based flow cytometry (reference value: 96.16%); format: functional; method in brief: as §1
[6] = test system: HeLa; assay: Induction of apoptosis in human HeLa cells assessed as gated cells at necrotic stage at 7.5 uM after 24 hrs by Annexin-V-FITC/propidium iodide staining based flow cytometry (reference value: 0.05%); format: functional; method in brief: as §1
[7] = test system: HeLa; assay: Cell cycle arrest in human HeLa cells assessed as accumulation at S phase at 7.5 uM after 24 hrs by propidium iodide staining based flow cytometry (reference value: 18.92%); format: functional
[8] = test system: HeLa; assay: Cell cycle arrest in human HeLa cells assessed as accumulation at S phase at 2.5 uM after 24 hrs by propidium iodide staining based flow cytometry (reference value: 18.92%); format: functional
[9] = test system: HeLa; assay: Induction of apoptosis in human HeLa cells assessed as gated cells at late apoptotic stage at 7.5 uM after 24 hrs by Annexin-V-FITC/propidium iodide staining based flow cytometry (reference value: 0.03%); format: functional; method in brief: as §1
[10] = test system: HeLa; assay: Cell cycle arrest in human HeLa cells assessed as accumulation at G1 phase at 2.5 uM after 24 hrs by propidium iodide staining based flow cytometry (reference value: 56.72%); format: functional
[11] = test system: HEK-293T; assay: Cytotoxicity against human 293T cells after 72 hrs by SRB assay; format: cell-based; method in brief: as §2
[12] = test system: HeLa; assay: Cell cycle arrest in human HeLa cells assessed as accumulation at G1 phase at 5 uM after 24 hrs by propidium iodide staining based flow cytometry (reference value: 56.72%); format: functional
[13] = test system: HeLa; assay: Cell cycle arrest in human HeLa cells assessed as accumulation at G2 phase at 7.5 uM after 24 hrs by propidium iodide staining based flow cytometry (reference value: 24.36%); format: functional
[14] = test system: HeLa; assay: Induction of apoptosis in human HeLa cells assessed as gated cells at viable stage at 7.5 uM after 24 hrs by Annexin-V-FITC/propidium iodide staining based flow cytometry (reference value: 99.88%); format: functional; method in brief: as §1
[15] = test system: HeLa; assay: Induction of apoptosis in human HeLa cells assessed as gated cells at necrotic stage at 5 uM after 24 hrs by Annexin-V-FITC/propidium iodide staining based flow cytometry (reference value: 0.05%); format: functional; method in brief: as §1
[16] = test system: HeLa; assay: Induction of apoptosis in human HeLa cells assessed as gated cells at necrotic stage at 2.5 uM after 24 hrs by Annexin-V-FITC/propidium iodide staining based flow cytometry (reference value: 0.05%); format: functional; method in brief: as §1

Compound: CCNCc1cn(-c2ccccc2)nc1C1=CC[C@H]2[C@@H]3CC=C4C[C@@H](O)CC[C@]4(C)[C@H]3CC[C@]12C
- Activity [1]: 0.16%
- Activity [2]: Dose-dependent effect
- IC50 [3]: 530 nM
- Activity [4]: 2.41%
- Activity [5]: 80.32%
- Activity [6]: 3.12%
- Activity [7]: 24.77%
- Activity [8]: 19.8%
- Activity [9]: 1.01%
- Activity [10]: 51.99%
- IC50 [11]: 870 nM
- Activity [12]: 53.13%
- Activity [13]: 25.31%
- Activity [14]: 87.49%
- Activity [15]: 3.79%
- Activity [16]: 1.31%
